MrgX1 ag: agonists of human MrgX1 receptor; Q96LB2; MrgX1-HEK293 cells, Fluo-4 calcium fluorescence, agonist mode; stronger effect = higher value; B-score at 10 µM; hit rate 0.44% among 310,000;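 active = calcium response B-score plate-corrected fluorescence ratio at least 3 library SD, with starting fluorescence B-score inside 5 SD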
Target sequence (Q96LB2 whole entry, looked up): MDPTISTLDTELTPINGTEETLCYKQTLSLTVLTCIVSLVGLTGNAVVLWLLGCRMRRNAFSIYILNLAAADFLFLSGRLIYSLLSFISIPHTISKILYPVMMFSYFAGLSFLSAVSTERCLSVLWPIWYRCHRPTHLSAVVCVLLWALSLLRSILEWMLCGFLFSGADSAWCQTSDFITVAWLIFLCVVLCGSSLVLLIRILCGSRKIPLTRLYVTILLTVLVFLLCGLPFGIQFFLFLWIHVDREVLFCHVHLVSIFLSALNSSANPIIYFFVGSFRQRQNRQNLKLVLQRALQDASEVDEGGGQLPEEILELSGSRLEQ
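Test system: Stable human MrgX1 HEK293 cell line | Schedule: Overnight plating before 1 h dye loading | Read-out basis: Baseline-normalised fluorescence change ratio, B-scored | Detection: Kinetic calcium dye fluorescence, Fluo-4 NW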
RGS4 block: human RGS4 inhibition; B-score at 10 µM; P49798; hit rate 0.45% among 310,000; HEK293 M3R/RGS4 inducible, Fluo-4 calcium flux; stronger effect = higher value; triggered by carbachol at its EC20;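 active = B-score, a plate-corrected calcium signal, over three deviations above library mean, with baseline fluorescence within five deviations of library mean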;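 note: RGS4 expression induced by doxycycline in cells with stable M3 receptor; B-score is computed from the integrated fluorescence ratio over baseline after carbachol; higher B-score means a larger calcium signal and so more RGS4 inhibition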
Target sequence (P49798 whole entry, looked up): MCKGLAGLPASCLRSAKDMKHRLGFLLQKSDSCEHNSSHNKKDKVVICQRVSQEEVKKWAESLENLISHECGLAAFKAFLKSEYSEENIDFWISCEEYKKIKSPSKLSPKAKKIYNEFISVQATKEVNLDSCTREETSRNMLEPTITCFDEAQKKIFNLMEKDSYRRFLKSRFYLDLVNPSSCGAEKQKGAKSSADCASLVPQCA
MrgX1 antagonist: antagonists of human MrgX1 receptor; Q96LB2; MRGX1-HEK293 calcium flux, Fluo-4, BAM8-22 antagonism; stronger effect = lower value; B-score at 10 µM; hit rate 1.3% among 310,000;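 active = calcium-response B-score plate-corrected more than 3 library SD below zero, starting fluorescence within 5 deviations, no agonist response on first addition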;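 note: peak minus trough fluorescence over baseline after final BAM8-22 challenge near maximal dose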
MrgX1 allo act: human MrgX1 positive allosteric modulation, primary screen; Q96LB2; MrgX1-HEK293, Fluo-4 calcium flux, FDSS; stronger effect = higher value; B-score at 10 µM; hit rate 0.63% among 310,000;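 active = plate-corrected calcium response at least 3 library SD above typical, normal starting fluorescence, not activating the receptor alone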;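 note: compound read alongside a low EC10 to EC30 dose of BAM8-22 agonist; peak minus trough fluorescence over baseline measured at the second addition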
RGS4 act: RGS4 potentiation or activation; hit rate 0.92% among 310,000; B-score at 10 µM; AID 463111; HEK293 M3R/inducible RGS4, carbachol calcium flux Fluo4; stronger effect = lower value;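 active = B-score of the integrated calcium signal more than 4 SD below the library mean, with starting fluorescence not abnormally high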;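 note: negative B-score means reduced calcium response which marks RGS4 activation or potentiation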
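Assay system: Inducible-RGS4 HEK293 cells carrying M3 receptor | Schedule: Compound preincubation 20 min at room temperature before agonist | Signal: Kinetic calcium fluorescence imaging with Fluo4-AM dye, 2 µM | Read-out basis: B score from integrated fluorescence ratio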
Numbers stand for hits. Sampled rows, rich in hits. Any-hit rate of the full collection: about 3.5%.

For COc1cc(/C=C2/C(=N)N3C=CSC3=NC2=O)ccc1OCCOc1ccc(NC(C)=O)cc1 the results were MrgX1 ag inactive, RGS4 block inactive, MrgX1 antagonist inactive, MrgX1 allo act 13.9 and RGS4 act inactive.
Screening O=C(Nc1cnn(C23CC4CC(CC(C4)C2)C3)c1)c1cnn2c(C(F)(F)F)cc(-c3ccco3)nc12 returned MrgX1 ag inactive, RGS4 block inactive, MrgX1 antagonist inactive, MrgX1 allo act inactive and RGS4 act -8.5.
Nc1c(S(=O)(=O)c2cccc(Cl)c2)c2nc3ccccc3nc2n1/N=C/c1ccc(O)c(O)c1 was read as MrgX1 ag inactive, RGS4 block 16, MrgX1 antagonist inactive, MrgX1 allo act inactive and RGS4 act inactive.
`COc1ccc(CCNC(=O)c2ccc3nc(-c4ccco4)c(-c4ccco4)nc3c2)cc1OC` gave MrgX1 ag inactive, MrgX1 antagonist -4.64 and MrgX1 allo act inactive.
`O=C1C(=C2CCCCC2)SC(=S)N1Cc1ccco1` gave MrgX1 ag inactive, RGS4 block inactive, MrgX1 antagonist inactive, MrgX1 allo act inactive and RGS4 act -7.91.
`O=[N+]([O-])c1ccc(C(O)CN=Cc2ccc(O)cc2O)cc1` (stereo unspecified) gave MrgX1 ag inactive, RGS4 block inactive, MrgX1 antagonist inactive, MrgX1 allo act inactive and RGS4 act inactive.
O=c1c(C(c2ccccc2)c2c(O)sc3ccccc3c2=O)c(O)sc2ccccc12 was read as MrgX1 ag inactive, RGS4 block inactive, MrgX1 antagonist -4.6, MrgX1 allo act inactive and RGS4 act inactive.
`COc1ccc(-c2csc(NC(=S)NC(=O)c3cccs3)n2)cc1OC` gave RGS4 block inactive and RGS4 act -7.3.
For COc1ccc(Cl)cc1C(=O)OCC(=O)NCCNC(=O)COC(=O)c1cc(Cl)ccc1OC the results were MrgX1 ag inactive, RGS4 block inactive, MrgX1 antagonist inactive, MrgX1 allo act inactive and RGS4 act inactive.
Screening Cc1ccc(C(=O)N2CCCC(CCC(=O)N3CCN(c4ccccn4)CC3)C2)cn1 (stereo unspecified) returned MrgX1 ag inactive, RGS4 block inactive, MrgX1 antagonist inactive, MrgX1 allo act inactive and RGS4 act inactive.
`COc1ccc(NC(=O)OCCN2CCN(Cc3ccccc3)CCC2=O)cc1` gave MrgX1 ag inactive, RGS4 block inactive, MrgX1 antagonist inactive, MrgX1 allo act inactive and RGS4 act inactive.
Screening Cc1ccc(C)c(N2CCN(C(=O)CCCN3C(=S)NC(C)(C)CC3C)CC2)c1 (stereo unspecified) returned MrgX1 ag inactive, RGS4 block inactive, MrgX1 antagonist -4.6, MrgX1 allo act inactive and RGS4 act inactive.
For O=C(Nc1nccs1)C1CC(=O)N(CCc2ccc(F)cc2)C1 (stereo unspecified) the results were MrgX1 ag inactive, RGS4 block inactive, MrgX1 antagonist inactive, MrgX1 allo act inactive and RGS4 act inactive.
CCOc1ccc(N2CC(NS(=O)(=O)c3cccnc3)CC2=O)cc1 (stereo unspecified) was read as MrgX1 ag inactive, RGS4 block inactive, MrgX1 antagonist inactive, MrgX1 allo act inactive and RGS4 act inactive.
For O=c1ccc2cc3c4c(c2o1)CCCN4CCC3 the results were MrgX1 ag inactive, RGS4 block inactive, MrgX1 antagonist inactive, MrgX1 allo act inactive and RGS4 act -7.4.
`Cc1ccc(/C=C/C2=Cc3c(sc(NC(=O)CSc4n[nH]c(N)n4)c3C#N)C(C)(C)C2)o1` gave MrgX1 ag inactive, RGS4 block inactive, MrgX1 antagonist -5.4, MrgX1 allo act inactive and RGS4 act inactive.
Screening CC1CCCC(NC(=O)CCS(=O)(=O)c2cc3c(cc2Cl)NC(=O)CO3)C1C (stereo unspecified) returned MrgX1 ag inactive, RGS4 block inactive, MrgX1 antagonist inactive, MrgX1 allo act inactive and RGS4 act inactive.
`O=C(N/C(=C\c1cccnc1)C(=O)N1CCOCC1)c1ccco1` gave MrgX1 ag inactive, RGS4 block inactive, MrgX1 antagonist -4.95, MrgX1 allo act inactive and RGS4 act inactive.
Screening CSc1cccc(CN2CCN(CCc3ccccc3)C(CCO)C2)c1 (stereo unspecified) returned MrgX1 ag inactive, RGS4 block inactive, MrgX1 antagonist inactive, MrgX1 allo act inactive and RGS4 act inactive.
For Cc1ccc(O)c(-c2cc(C(=O)Nc3ccc(S(=O)(=O)Nc4nc(C)cc(C)n4)cc3)[nH]n2)c1 the results were MrgX1 ag inactive, RGS4 block inactive, MrgX1 antagonist inactive, MrgX1 allo act inactive and RGS4 act inactive.
Screening Cc1cc(C)c(C(N)=O)c(Nc2cccc(Cl)c2C)n1 returned MrgX1 ag inactive, RGS4 block inactive, MrgX1 antagonist inactive, MrgX1 allo act inactive and RGS4 act inactive.
O=C(/C=C/c1ccc(F)cc1)NCc1ccco1 was read as MrgX1 ag inactive, RGS4 block inactive, MrgX1 antagonist inactive, MrgX1 allo act inactive and RGS4 act inactive.
`COCC1CCCN(C(=O)c2ccc3oc(Cc4ccc(Cl)cc4)nc3c2)C1` (stereo unspecified) gave MrgX1 ag inactive, RGS4 block inactive, MrgX1 antagonist inactive, MrgX1 allo act inactive and RGS4 act inactive.
For COc1ccc(-c2csc(NC(=O)CSCC(=O)Nc3cc(C)on3)n2)cc1OC the results were MrgX1 ag 29, RGS4 block inactive, MrgX1 antagonist inactive, MrgX1 allo act inactive and RGS4 act inactive.
Screening O=C1NN(c2ccc(Cl)c(Cl)c2)C(=O)/C1=C/c1cccc(OC(=O)c2cccs2)c1 returned MrgX1 ag inactive, RGS4 block 25.4, MrgX1 antagonist inactive, MrgX1 allo act inactive and RGS4 act inactive.
`Cc1ccc(S(=O)(=O)/N=C2\C=C(Nc3cccc(C(=O)O)c3)C(=O)c3ccccc32)cc1` gave MrgX1 ag inactive, RGS4 block inactive, MrgX1 antagonist inactive, MrgX1 allo act inactive and RGS4 act inactive.
For CCCCC(=O)N/N=C(\C)c1cccc(NC(=O)C2CC2)c1 the results were MrgX1 ag inactive, RGS4 block inactive, MrgX1 antagonist -5.59, MrgX1 allo act inactive and RGS4 act inactive.
C#CCOCCOCCOCCNc1nc(N2CCN(C(=O)CCCCCCCCCCNC(=O)[C@H](CCCCN)n3cc(CCCC(=O)O)nn3)CC2)nc(N2CCN(C(=O)CCCCCCCCCCNC(=O)[C@H](CCCN=C(N)N)n3cc(C[C@@H](C)CC)nn3)CC2)n1 was read as MrgX1 ag 40, MrgX1 antagonist inactive and MrgX1 allo act inactive.
For CCOc1ccc(NC(=O)CSc2nnc(CCNC(=O)c3ccc(OC)cc3)n2C)cc1 the results were MrgX1 ag inactive, RGS4 block inactive, MrgX1 antagonist -6.26, MrgX1 allo act inactive and RGS4 act inactive.
CCC1(C)CC(C(CC(=O)O)c2ccc(C)cc2)CCO1 (stereo unspecified) was read as MrgX1 ag inactive, RGS4 block inactive, MrgX1 antagonist inactive, MrgX1 allo act inactive and RGS4 act inactive.
`COc1ccc(-c2c[n+]3c(n2-c2ccccc2)SCC3)cc1` gave MrgX1 ag inactive, RGS4 block inactive, MrgX1 antagonist inactive, MrgX1 allo act inactive and RGS4 act -8.46.
`COCC(=O)Nc1cc(Cl)ccc1C` gave MrgX1 ag inactive, RGS4 block inactive, MrgX1 antagonist inactive, MrgX1 allo act inactive and RGS4 act inactive.

Screens deposited in PubChem by Johns Hopkins Ion Channel Center.
